Screening results deposited in PubChem BioAssay by Johns Hopkins Ion Channel Center.
Compounds with a hit are over-represented: about 2.9% of the library has one in this group of screens.
TRPC6 inh = mouse TRPC6 channel inhibition | Q61143 | HEK293-TRPC6, membrane potential dye, ACh-evoked depolarization; active compounds read low | B-score at 10 µM | 310,000 compounds, 1.1% hits;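 active = B-score under library mean minus 3 SD, initial fluorescence not abnormally high, positive integrated signal ratio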;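 note: B-score derived from integrated fluorescence ratio over the kinetic read; more negative B-score means stronger inhibition of depolarization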
TRPC4 agonist = activators of mouse TRPC4 channel. Q9QUQ5. HEK293 TRPC4beta/mu-opioid, Fluo4 calcium fluorescence; active compounds read high. B-score at 10 µM. 310,000 compounds, 0.49% hits;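 active = B-score above 5 SD of library B-scores, and initial fluorescence ratio not above library mean plus 5 SD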;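 note: positive B-score marks a calcium rise read as TRPC4 activation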
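Assay system – TRPC4beta and mu-opioid receptor HEK293 stable cells · Measured by – Fluo4 fluorescence, kinetic · Schedule – dye loading 45 min room temperature, 110 s kinetic read · Read-out – B-scored integrated calcium fluorescence ratio · Controls – buffer and maximal DAMGO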
TRPC6 act = activators of mouse TRPC6 channel; Q61143; HEK293-TRPC6 membrane potential dye fluorescence; active compounds read high; B-score at 10 µM; 310,000 compounds, 0.13% hits; AID 2550;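 active = B-score of the integrated fluorescence ratio above library mean plus 3 SD, and starting fluorescence ratio within library mean plus 5 SD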;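 note: higher score means more depolarization so channel activation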
TRPC4 inh = inhibitors of mouse TRPC4 channel. B-score at 10 µM. Q9QUQ5. 300,000 compounds, 0.39% hits. HEK293 TRPC4beta/mu-opioid, DAMGO-evoked Fluo4 calcium flux; active compounds read low;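 active = B-score over 3 SD under the library average, no early fluorescence shift, positive overall ratio signal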
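Material: HEK293 cells with stable TRPC4beta plus mu-opioid receptor expression; probe or stimulus: DAMGO in two steps, submaximal then maximal; technique: Fluo4 calcium fluorescence by kinetic imaging, 5 s 1 Hz baseline; measure: integrated fluorescence ratio relative to baseline, converted to per-well B score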
Kir21 inh = inhibitors of mouse Kir2.1 inward-rectifier potassium channel; B-score at 10 µM; 310,000 compounds, 0.85% hits; HEK293-Kir2.1, FluxOR thallium flux fluorescence; active compounds read low; AID 1672; P35561;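 active = fluorescence ratio B-score at or below minus 3 SD of library scores, with starting-brightness B-score within 2 SD, cut at about -4.2 in these data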;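 note: channel flux triggered by added potassium and thallium sulfate stimulus; B-score of peak minus minimum fluorescence over baseline after thallium stimulus; more negative B-score means stronger Kir2.1 block with less thallium influx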
Target sequence (P35561 whole entry, looked up): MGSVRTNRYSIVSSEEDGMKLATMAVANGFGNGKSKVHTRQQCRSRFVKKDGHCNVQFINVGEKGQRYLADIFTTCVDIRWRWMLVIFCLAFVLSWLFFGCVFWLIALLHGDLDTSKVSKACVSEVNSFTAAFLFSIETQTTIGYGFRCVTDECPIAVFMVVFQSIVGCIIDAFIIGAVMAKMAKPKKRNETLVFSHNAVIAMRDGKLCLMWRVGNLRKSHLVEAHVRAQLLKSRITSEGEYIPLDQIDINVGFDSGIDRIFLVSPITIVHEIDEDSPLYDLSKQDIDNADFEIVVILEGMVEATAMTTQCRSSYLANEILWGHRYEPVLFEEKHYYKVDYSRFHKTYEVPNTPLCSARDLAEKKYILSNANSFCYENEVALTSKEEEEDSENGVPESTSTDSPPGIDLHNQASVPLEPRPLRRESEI
TRPC4 potent = TRPC4 (mouse) allosteric potentiation; Q9QUQ5; HEK293 TRPC4beta/mu-opioid, DAMGO EC20, Fluo-4 Ca2+ flux; active compounds read high; B-score at 10 µM; 310,000 compounds, 0.42% hits;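 active = B-score of calcium response area above 5 SD of library B-scores, with initial fluorescence ratio within 5 SD of library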;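 note: B-score of integrated fluorescence ratio over time as area under calcium response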
* marks the source's active call; other numbers are inactive results; i = inactive.

SMILES	TRPC6 inh	TRPC4 agonist	TRPC6 act	TRPC4 inh	Kir21 inh	TRPC4 potent
Cc1ccc(/C=C2/NC(=O)N(c3ccccc3)C2=O)o1	i	i	i	i	1.19	i
CCOc1ccccc1NC(=O)Cc1coc2cc(C)ccc12	i	i	i	i	-5.01*	i
COc1cc(NC(=O)Cc2cccc3ccccc23)c(C(=O)O)cc1OC	i	i	i	i	1.38	i
CCOCCCn1c(SCC(=O)NCc2ccc3c(c2)OCO3)nc2ccccc2c1=O	i	i	i	i	2.03	i
CCC(C)NC(=O)CSc1nnc(-c2ccc(OC)c(OC)c2)c(-c2ccc(OC)c(OC)c2)n1 (configuration not stated)	i	i	i	i	0.93	i
O=C1c2cccc(OCC(=O)N3CCCc4ccccc43)c2CCN1Cc1ccc(Br)cc1	i	i	i	i	0.17	i
CCn1c(=S)sc2c(=O)n(CC(=O)Nc3cccc(OC)c3)c(C)nc21	i	i	i	i	0.51	i
CCn1ccnc1CNC(=O)c1ccc2oc(CCCc3ccccc3)nc2c1	i	i	i	-6*	-1.01	i
C=CCn1c(Cc2cccs2)nnc1SC/C=C/c1ccccc1	i	i	i	i	-14.9*	i
COC(=O)c1cccc2c1-c1ccccc1/C2=N/O	i	i	i	-7*	0.54	i
Cc1sc2c(=O)n3c(nc2c1C(=O)NC1CCCCC1)CCCCC3	i	i	i	i	-0.07	i
Cc1cccc(C)c1OCC(=O)Nc1ccccc1N1CCCCC1	i	i	i	i	1.12	i
CCC(C(=O)NCCc1c[nH]c2ccc(C)cc12)c1ccccc1 (configuration not stated)	i	i	i	i	-4.51*	i
CN1CCN(S(=O)(=O)c2cccc(C(=O)Nc3cc(C(F)(F)F)ccc3N3CCCCC3)c2)CC1	i	i	i	i	0.01	i
Cc1cccn2c(=O)c3cc(C(=O)NC4CCCCC4)c(=N)n(CCN4CCOCC4)c3nc12	i	i	i	i	0.05	i
C/C(CC(=O)NC(C)(C)C)=N\NC(=O)COc1ccc(C)cc1Br	i	i	i	i	-0.04	11*
NC(N)=NCCCC(NC(=O)c1ccccc1)C(=O)Nc1ccc([N+](=O)[O-])cc1 (configuration not stated)	i	123*	i	i	-1.29	i
COc1ccc(-c2noc(CCC(=O)NCCCN3CCC(Cc4ccccc4)CC3)n2)cc1	i	i	i	i	-4.62*	i
COC(=O)NCC(c1ccc2c(c1)OCO2)N1CCN(c2ccccc2)CC1 (configuration not stated)	i	169*	i	i	1.92	i
COc1cccc(CNc2cc(CSc3ccc(Cl)cc3)nc(C)n2)c1	i	i	i	i	-7.65*	i
COc1ccc(CCNC(=O)COc2cccc3c2OC(C)(C)C3)cc1OC	i	i	i	i	-5.75*	i
Cc1cc(NC(=O)CSc2nnc(CNC(=O)c3ccccc3)o2)no1	i	i	i	i	-1.74	i
Cn1cc(CNCC2CCCO2)c(-c2ccc(Oc3ccccc3)cc2)n1 (configuration not stated)	i	i	i	-7*	-1.28	i
CCCC(=O)C1=C(O)C(C(=O)OC)C(C)(C)CC1=NCCc1ccccc1 (configuration not stated)	i	i	i	i	1.32	i
CCn1c(SC/C=C/c2ccccc2)nnc1-c1cccs1	i	i	i	i	-7.81*	i
O=C(NCCCc1ccncc1)C1CCC(=O)N(CCc2cccc(F)c2)C1 (configuration not stated)	i	i	i	i	0.37	i
COC(=O)C1=C(COc2ccccc2)NC(=O)NC1c1ccc(Br)cc1 (configuration not stated)	i	i	i	i	0.23	i
CN(C)C(CNC(=O)C1CCN(S(=O)(=O)c2cccc(C(F)(F)F)c2)CC1)c1ccccc1 (configuration not stated)	i	48*	i	-8*	-0.83	i
CC(C)CN(C(=O)COC(=O)CCC(=O)c1ccc(Cl)cc1)c1c(N)n(Cc2ccccc2)c(=O)[nH]c1=O	i	i	i	i	-0.81	114*
CN(C)C(=O)c1c(NC(=O)c2ccccc2)sc2c1CCC2	i	i	i	i	-0.96	i
